For assay [1], the target named is T1, 5-hydroxytryptamine receptor 1B (Homo sapiens, UniProt P28222). Briefly: Binding affinity towards human 5-hydroxytryptamine 1B receptor using [3H]5-HT trifluoroacetate as radioligand. A digest of the protocol:
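Membrane homogenate (0.1 mg protein/well) incubated in triplicate with [3H]-5-HT (2.5 nM final) in 50 mM Tris, 10 mM MgSO4, 0.5 mM EDTA, 10 µM pargyline, 0.1% ascorbic acid, pH 7.4. Incubation 60 min at room temperature. Nonspecific binding defined with 20 µM 5-HT. Filtration over GF/B, scintillation counting.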

The target of assay [2] is T1, 5-hydroxytryptamine receptor 1B. The assay is described as follows: Adenyl cyclase activity was expressed as percent forskolin response against 5-hydroxytryptamine 1B receptor at concentration 1 uM. The format is functional. A digest of the protocol: (§1)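 Agonist test in CHO Pro 5 cells stably transfected with human h5-HT1B or h5-HT1D receptors. Compound added to culture medium with 10 µM forskolin and 0.5 mM IBMX, 30 min at 37 °C. Stopped with cold ethanolic 5 mM EDTA (2:1 v/v) to extract cAMP. cAMP measured by enzyme immunoassay; mean ± SEM from three or more experiments.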

The target in assay [3] is T2, Adrenergic receptor alpha-2 (Homo sapiens, UniProt P08913+P18825+P18089).
T2 sequence (P08913 whole entry): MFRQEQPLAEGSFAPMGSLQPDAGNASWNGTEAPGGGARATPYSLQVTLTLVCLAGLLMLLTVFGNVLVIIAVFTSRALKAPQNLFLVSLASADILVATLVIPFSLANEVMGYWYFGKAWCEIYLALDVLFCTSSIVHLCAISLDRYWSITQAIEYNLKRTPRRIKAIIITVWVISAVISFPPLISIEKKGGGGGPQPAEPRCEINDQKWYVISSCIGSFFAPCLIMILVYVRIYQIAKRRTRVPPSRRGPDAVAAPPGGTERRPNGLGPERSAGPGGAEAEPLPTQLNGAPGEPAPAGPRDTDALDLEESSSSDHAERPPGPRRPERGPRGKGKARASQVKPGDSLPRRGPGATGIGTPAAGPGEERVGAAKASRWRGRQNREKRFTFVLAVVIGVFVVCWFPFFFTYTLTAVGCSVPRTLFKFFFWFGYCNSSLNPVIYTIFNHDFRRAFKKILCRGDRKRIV
T2 sequence (P18825 whole entry): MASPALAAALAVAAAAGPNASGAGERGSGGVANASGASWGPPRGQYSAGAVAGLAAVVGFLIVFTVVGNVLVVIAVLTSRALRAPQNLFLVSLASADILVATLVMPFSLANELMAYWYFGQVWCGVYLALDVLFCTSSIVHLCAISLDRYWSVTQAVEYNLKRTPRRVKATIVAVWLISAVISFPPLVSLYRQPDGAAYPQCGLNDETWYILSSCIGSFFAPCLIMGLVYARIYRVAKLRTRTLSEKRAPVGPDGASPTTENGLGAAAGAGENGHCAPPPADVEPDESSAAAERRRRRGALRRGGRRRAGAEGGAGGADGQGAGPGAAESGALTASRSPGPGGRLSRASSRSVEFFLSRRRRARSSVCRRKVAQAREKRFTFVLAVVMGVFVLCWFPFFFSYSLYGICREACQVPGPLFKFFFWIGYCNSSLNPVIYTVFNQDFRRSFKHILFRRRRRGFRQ
T2 sequence (P18089 whole entry): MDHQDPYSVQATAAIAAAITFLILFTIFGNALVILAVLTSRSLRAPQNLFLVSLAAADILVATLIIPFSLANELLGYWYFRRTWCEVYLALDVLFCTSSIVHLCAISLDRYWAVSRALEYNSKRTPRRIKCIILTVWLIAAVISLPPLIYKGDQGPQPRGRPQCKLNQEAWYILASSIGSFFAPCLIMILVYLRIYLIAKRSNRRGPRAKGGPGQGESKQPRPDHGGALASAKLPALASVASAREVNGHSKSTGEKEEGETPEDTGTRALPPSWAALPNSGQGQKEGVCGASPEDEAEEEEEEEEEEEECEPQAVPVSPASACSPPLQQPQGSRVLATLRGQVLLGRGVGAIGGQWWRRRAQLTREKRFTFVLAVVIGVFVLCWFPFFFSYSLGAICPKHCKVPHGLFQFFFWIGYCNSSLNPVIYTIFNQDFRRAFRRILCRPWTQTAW
The assay is described as follows: Binding affinity towards Alpha-2 adrenergic receptor. The class given is protein assay.

Assay [4] concerns the target Serotonin 1 receptors; 5-HT1B & 5-HT1D (Homo sapiens) (UniProt P28222+P28221). The assay is described as follows: Binding Selectivity was determined [Selectivity = Ki against h5-HT1B receptor / Ki against h5-HT1D receptor]. The class given is protein assay.
The target of assay [5] is T1, 5-hydroxytryptamine receptor 1B. The assay is described as follows: Adenyl cyclase activity was expressed as percent forskolin response against 5-hydroxytryptamine 1B receptor at concentration 10 uM. The format is functional. A digest of the protocol: as §1
Assay [6] deals with Adrenergic receptor alpha. The assay is described as follows: Binding affinity towards Alpha-1 adrenergic receptor. The format is protein assay, Canis lupus familiaris.
Assay [7] has as its target T3, 5-hydroxytryptamine receptor 1D (Homo sapiens, UniProt P28221). Briefly: Adenyl cyclase activity was expressed as percent forskolin response against 5-hydroxytryptamine 1D receptor at concentration 1 uM. The format is functional. A digest of the protocol:
as §1

Assay [8] addresses T3, 5-hydroxytryptamine receptor 1D. Briefly: Adenyl cyclase activity was expressed as percent forskolin response against 5-hydroxytryptamine 1D receptor at concentration 10 uM. The class given is functional. A digest of the protocol: as §1
Assay [9] is described as follows: Tested for 5-hydroxytryptamine 1D like receptor-mediated vascular effect in rabbit saphenous vein (RSV).
For assay [10], the target named is T3, 5-hydroxytryptamine receptor 1D. Briefly: Binding affinity towards human 5-hydroxytryptamine 1D receptor using [3H]5-HT trifluoroacetate as radioligand.

Each structure is given as a SMILES string.

As usually defined, the Ki is the dissociation constant of the complex between target and ligand, obtained from inhibition or displacement. A high value points to weaker binding. Usually EC50 stands for the concentration needed to bring the measured effect to its halfway point. High values mean a need for much substance, low ones an effect from little substance.

T3 sequence (P28221 whole entry): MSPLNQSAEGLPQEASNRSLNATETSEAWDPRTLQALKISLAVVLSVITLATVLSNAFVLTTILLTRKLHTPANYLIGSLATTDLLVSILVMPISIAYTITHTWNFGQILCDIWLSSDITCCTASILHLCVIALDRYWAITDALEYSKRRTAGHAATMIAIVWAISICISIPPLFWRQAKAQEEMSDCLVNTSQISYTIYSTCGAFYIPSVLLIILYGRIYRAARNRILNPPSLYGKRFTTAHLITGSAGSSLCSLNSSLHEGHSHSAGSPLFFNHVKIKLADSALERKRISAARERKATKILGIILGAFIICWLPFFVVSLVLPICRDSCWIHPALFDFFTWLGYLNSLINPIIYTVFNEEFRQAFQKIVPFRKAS
T1 sequence (P28222 whole entry): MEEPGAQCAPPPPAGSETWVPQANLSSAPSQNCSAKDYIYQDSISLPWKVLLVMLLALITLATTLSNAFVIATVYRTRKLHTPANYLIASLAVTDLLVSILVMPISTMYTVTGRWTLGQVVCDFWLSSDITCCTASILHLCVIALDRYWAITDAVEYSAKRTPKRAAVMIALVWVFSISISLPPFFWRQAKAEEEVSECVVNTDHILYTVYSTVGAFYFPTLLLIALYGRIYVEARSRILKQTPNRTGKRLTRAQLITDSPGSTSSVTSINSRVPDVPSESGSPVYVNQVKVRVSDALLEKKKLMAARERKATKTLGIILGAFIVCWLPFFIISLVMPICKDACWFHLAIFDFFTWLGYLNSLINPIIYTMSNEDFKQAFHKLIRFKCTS

Consider `CC(C)(C)c1ccc(CC2=NCCN2)cc1`, for which the results for the Ki in [1], in assay [3] and in assay [6] were 6.83 µM, 1.12 µM and 2.625 µM, respectively. For the same compound, the Response in assay [2] was found to be 99%; in [5], 86%; in assay [7] it was 69%; in assay [8], 65%. This compound had a Selectivity in assay [4] of 65. In assay [9], this compound returned an EC50 of more than 10 µM.

Turning to `Cc1cc(C(C)C)cc(C)c1CC1=NCCN1`, the Response in assay [2] was determined as 53%; in [5], 56%; in assay [7], 34%; in assay [8] it was 34%. Besides, the values for the Ki in [3], in [10] and in [6] were more than 0.5 µM, 0.0011 µM and 0.065 µM, respectively. This compound also had a Selectivity in [4] of 34. In [9], this compound registered an EC50 of 0.138 µM.

Consider `Cc1cc(C(C)(C)C)cc(C)c1CCN`, for which the Ki was more than 10 µM in assay [1] and 1.36 µM in assay [10].

`CCCCc1ccc(CC2=NCCN2)cc1`: the Ki is more than 10 µM in assay [1] and 2.52 µM in assay [10]. The compound also yielded a Selectivity in assay [4] of more than 4.

For the compound `Cc1cc(C(C)(C)C)ccc1CC1=NCCN1`, the Response in assay [2] came to 63%; in assay [5] it was 58%; in assay [7] it was 51%; in assay [8] it was 50%. Moreover, the Ki was more than 0.5 µM in assay [3] and 0.154 µM in [6]. Further, the Selectivity in assay [4] turned out to be 105. This compound yielded an EC50 in assay [9] of 1.67 µM.

The compound `CN1CCN=C1Cc1ccccc1` displayed a Ki in assay [1] of more than 10 µM.

As to `Brc1ccc(CC2=NCCN2)cc1`, the Ki in assay [1] is more than 10 µM; in assay [10], 4.39 µM. The compound also displayed a Selectivity in [4] of more than 2.

With `Cc1ccc(O)c(C)c1CC1=NCCN1`, the figures for the Ki in [1] and in [10] were 5.79 µM and 1.03 µM, respectively. This compound came in with a Selectivity in assay [4] of 6.

Regarding `Cc1cc(Br)cc(C)c1CC1=NCCN1`, the Selectivity in [4] came to 21.

On to `c1ccc(-c2ccc(CC3=NCCN3)cc2)cc1`, for which the Ki in assay [1] and in assay [10] was more than 10 µM each time.

With `Cc1ccc(CC2=NCCN2)c(C)c1OCc1ccccc1`, the Ki amounted to 3.87 µM in assay [1] and 1.1 µM in assay [10]. For the same compound, the Selectivity in assay [4] was 4.

For the compound `CCc1ccc(CC2=NCCN2)cc1`, the Ki in [1] and in assay [10] was more than 10 µM throughout.

In assay [1], `Cc1cc(C(C)(C)C)c(O)c(C)c1CC1=NCCN1` [OXYMETAZOLINE] displayed a Ki of 0.0003 µM. For the same compound, the Response in assay [2] was 57%; in [5] it was 40%; in [7], 40%; in assay [8], 35%.

In assay [1], `Cc1cc(C(C)(C)C)cc(C)c1CC1=NCCN1C` gave a Ki of more than 5 µM.

For `Cc1cc(C)c(CC2=NCCN2)c(C)c1`, the Response in assay [2] was 49%; in assay [5], 52%; in assay [7] it was 23%; in assay [8], 49%. In addition, the Selectivity in assay [4] was 48. This compound also showed a Ki in [10] of 0.072 µM. Moreover, the EC50 in [9] is 0.15 µM.

Consider `CNCCc1c(C)cc(C(C)(C)C)cc1C`, for which the Ki in [1] is more than 10 µM; in assay [10] it was more than 5 µM.

For the compound `Cc1cc(C(C)(C)C)cc(C)c1CC1=NCCN1` [XYLOMETAZOLINE], the Ki in assay [1] is 0.014 µM; in assay [3], more than 0.5 µM; in [6], 0.091 µM. Besides, the Response in assay [2] is 51%; in [5], 64%; in assay [7], 38%; in assay [8], 41%.

For `Cc1cccc(C)c1CC1=NCCN1`, the Ki was more than 10 µM in [1] and 2.21 µM in assay [10]. In [4], this compound gave a Selectivity of more than 4.

With `Oc1cccc(CC2=NCCN2)c1`, the Ki in assay [1] is 3.74 µM; in assay [10], more than 10 µM. The Selectivity in assay [4] was less than 1.

For `CCCc1ccc(CC2=NCCN2)cc1`, the Ki is more than 10 µM in assay [1] and 2.38 µM in [10]. This compound showed a Selectivity in assay [4] of more than 4.

As for `Nc1ccc(CC2=NCCN2)cc1`, the Ki in assay [1] and in [10] was more than 10 µM throughout.

In the case of `c1ccc(CC2=NCCN2)cc1` [TOLAZOLINE], the Ki in [1] and in [10] was more than 10 µM throughout.

`CC(C)c1ccc(CC2=NCCN2)cc1` returned a Selectivity in assay [4] of 8.

For `Cc1ccc(CC2=NCCN2)c(C)c1O`, the Ki was found to be 2 µM in assay [1] and 1.9 µM in assay [10]. In assay [4], this compound showed a Selectivity of 1.

In turn, `COc1cccc(CC2=NCCN2)c1` had a Ki in [1] of 1.63 µM.

As to `O=[N+]([O-])c1ccc(CC2=NCCN2)cc1`, the Ki in assay [1] and in [10] was more than 10 µM each time.

The values above are taken from ChEMBL document CHEMBL1131255, “Benzylimidazolines as h5-HT1B/1D serotonin receptor ligands: a structure-affinity investigation” (J Med Chem, 1998).
